# Screening results from PubChem BioAssay.
# CHOP UPR activ – activators of apoptotic CHOP UPR arm, primary screen, cell-based, CHO-CHOP luciferase reporter, luminescence, uHTS; UPR activation; percent of tunicamycin response over DMSO baseline; activation, % at 10 µM; actives 0.34% (n = 330,000); AID 449763, 2010;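 active means at 10 µM dose, activation of 40% or more, normalized to positive control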;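 further: 100% = tunicamycin at 10 µg/mL and 0% = DMSO alone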
#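 System: CHO-CHOP luciferase reporter cell line | Buffer or medium: F12 medium containing 10% fetal bovine serum | Doses: One dose, 10 µM in 0.5% DMSO | Times: 6 h compound exposure at 37 °C after overnight seeding | Signal: Luciferase luminescence | Read-out: % activation vs tunicamycin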
# H9c2 protect – cardioprotection against H2O2-induced cell death, primary screen, uHTS, H9c2 cells, ATPLite luminescence; AID 588492, 2011; actives 0.63% (n = 360,000); H9c2 cardiomyocytes, H2O2 injury protection, 2 h; protection from H2O2 cell death, % at 20 µM;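 active means compounds giving at least 50% protection of heart cells from peroxide-induced death in the single-dose screen, raw or plate-pattern-corrected value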;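 further: 0% = DMSO wells with peroxide and 100% = DMSO wells without peroxide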
# CHOP inh – inhibitors of CHOP promoter induction, primary screen, cell-based, unfolded protein response, luciferase reporter. CHO-K1 CHOP-promoter luciferase, tunicamycin-induced, 15-18 h. inhibition, % at 10 µM. actives 3.8% (n = 220,000). AID 2732, 2010;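 active means compounds that reduced the stress-induced luciferase reporter signal by more than about 70% of percent inhibition, limit read from the data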;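 further: 0% = tunicamycin plus vehicle and 100% = wells without tunicamycin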
# iPSC survival up – enhancers of single-cell hiPSC survival, primary screen, ATPlite luminescence | 100% = ROCK inhibitor wells, 0% = DMSO | survival enhancement, % at 20 µM | actives 0.044% (n = 360,000) | AID 602274, 2012; in the data active means survival enhancement above about 18%;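 further: cells exposed to compounds for 16 hours before the ATP read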
# XBP1 UPR activ – activators of adaptive XBP1 UPR arm, primary screen, cell-based, CHO-XBP1 luciferase reporter, luminescence, uHTS; IRE1-XBP1 UPR activation; percent of tunicamycin response, DMSO as zero; actives 0.33% (n = 330,000); AID 463104, 2010; activation, % at 20 µM;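 active means versus positive control, 20 µM dose yields 30% or more activation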;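 further: 100% = tunicamycin at 10 µg/mL and 0% = DMSO only wells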
#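 Test system: CHO-XBP1 luciferase reporter cells | Buffer or medium: Serum-containing F12 medium, 10% FBS | Schedule: 6 h compound exposure at 37 °C, 5% CO2 | Detection: Steady-Glo luciferase glow luminescence, 10 min after reagent addition | Read-out basis: Activation, % of tunicamycin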
# Starred values were filed as active, the others as inactive; / = no result given. The sample as a whole holds a higher share of hits than the screen did.
SMILES,CHOP UPR activ,H9c2 protect,CHOP inh,iPSC survival up,XBP1 UPR activ
CCCn1c(C)c(C(=O)c2ccc3ccccc3c2)c2ccccc21,/,/,-17.7,/,/
Cc1ccc(NP(=O)(Oc2ccccc2)Oc2ccccc2)cc1,/,0.4,/,0.3,/
COc1ccc(N=Cc2c(O)n(Cc3cccs3)c(=O)[nH]c2=O)cc1,1.4,-1.5,81.4*,0.9,2.8
COc1ccc(CCNC(=O)c2c(N)n(CCN3CCOCC3)c3nc4ccccc4nc23)cc1,3.3,24.2,75.7*,4.5,1.2
CCOc1ccc(N=Cc2c(O)n(CCc3ccc(OC)c(OC)c3)c(=O)[nH]c2=O)cc1,1.2,0.4,89.9*,-0.5,-6.0
Brc1ccc(CN2CCNCC2)s1,-3.0,-6.3,70.8*,3.4,-2.9
CC(C)CCNC(=O)c1c(N)n(CC2CCCO2)c2nc3ccccc3nc12 (configuration not stated),1.2,-10.0,76.1*,1.6,0.7
Cc1cc2c(C(C)C)c(O)c(O)c(C=O)c2c(O)c1-c1c(C)cc2c(C(C)C)c(O)c(O)c(C=O)c2c1O,/,-24.9,109.4*,4.7,/
CCOc1ccc2[nH]c(=O)c(CN(CCO)C3(c4nnnn4C4CCCCC4)CCCCC3)cc2c1,-0.2,78.5*,35.2,4.1,-1.7
C=CCn1c(O)c(C=Nc2ccc(F)cc2)c(=O)[nH]c1=O,0.3,0.4,/,0.1,-3.4
O=C(NC1(C(F)(F)F)Oc2ccc(Cl)cc2O1)N1CCC2(CC1)OCCO2 (configuration not stated),1.9,77.9*,-19.9,-4.2,8.8
Cc1cccc(C)c1NC(=O)c1cccn(Cc2ccc3c(c2)OC(F)(F)O3)c1=O,1.6,-4.0,85.9*,-1.7,1.7
COc1ccc(C(c2nnnn2C2CCCCC2)N2CCC3(CC2)C(=O)NCN3c2ccccc2)cc1 (configuration not stated),/,13.1,/,1.5,/
CC(C)c1ccc(N2C(=O)NC(=O)/C(=C/C=C/c3ccco3)C2=O)cc1,/,5.2,103.2*,0.2,/
O=P1(c2ccccc2)CC=CC1,/,-0.8,/,0.9,/
CN1CCC23CCCC[C@H]2C1Cc1ccc(O)cc13 (some centres not stated),/,/,15.9,/,/
COc1cccc(CN2CCNCC2)c1OC,-0.2,11.1,/,-0.6,-5.1
CCCCn1c(N)c(C(=O)NCCN2CCOCC2)c2nc3ccccc3nc21,0.2,8.1,27.7,0.6,3.0
O=C1NC(=O)C(=Cc2ccc(-c3ccccc3[N+](=O)[O-])o2)C(=O)N1,-0.1,-2.2,95.3*,0.3,-2.7
COc1cccc(NP(=O)(Oc2ccccc2Cl)Oc2ccccc2Cl)c1,0.3,-19.7,91.0*,-0.6,-2.0
C[C@]12CC[C@H]3[C@@H](CCC4C[C@H](O)CC[C@@]43C)[C@@H]1CC[C@@H]2O (some centres not stated),/,/,-8.6,/,/
O=P(O)(O)C(Cl)(Cl)P(=O)(O)O,/,/,1.8,/,/
Oc1ccc2c3c1O[C@H]1c4oc5ccccc5c4C[C@@]4(O)C(C2)N(CC2CC2)CCC314 (some centres not stated),/,/,-22.8,/,/
COc1ccc(CN2CCN(c3ccccc3)CC2)c(C)c1C,0.9,-8.3,80.2*,-0.5,1.8
CC(C)CC(NP(=O)(O)O[C@@H]1O[C@@H](C)[C@H](O)[C@@H](O)[C@H]1O)C(=O)NC(Cc1c[nH]c2ccccc12)C(=O)O (some centres not stated),/,/,-10.4,/,/
SMILES,CHOP UPR activ,H9c2 protect,CHOP inh,iPSC survival up,XBP1 UPR activ
Cc1cccc(CN2CCN(c3ccc(Cl)cc3)CC2)c1,1.2,-8.9,82.6*,0.6,1.3
NC(=NCCC[C@H](N)C(=O)O)N[N+](=O)[O-],/,/,0.2,/,/
O=C(CN1CCOCC1)NCC(=O)Nc1ccc(Br)cc1C(=O)c1ccccc1,-1.3,1.6,-4.6,2.0,2.7
COc1ccc(CCn2c(O)c(C=Nc3ccc(NC(C)=O)cc3)c(=O)[nH]c2=O)cc1OC,-0.3,8.3,2.4,8.1,-4.0
CN(CC1COc2ccccc2O1)c1nc(-c2cccnc2)nc2ccccc12 (configuration not stated),7.3,90.4*,29.4,-3.8,3.4
Nc1c(C(=O)NCCN2CCOCC2)c2nc3ccccc3nc2n1Cc1ccccc1,0.0,17.0,34.1,-0.5,-5.1
COc1cccc(CN2CCN(c3ccc(F)cc3)CC2)c1OC,/,-2.6,/,1.1,/
C=CCn1c(O)c(C=Nc2ccc(N(CC)CC)cc2)c(=O)[nH]c1=O,-0.1,0.0,70.7*,1.3,1.5
CCOc1cccc(=NC2CCCCC2)c2c(C)n(C)c(C)c12,8.1,-17.1,78.7*,-0.6,-1.6
CC(O)C(C)OC(=O)[C@@H]1C[C@@H]2c3cccc4c3c(cn4C(C)C)C[C@H]2N(C)C1 (some centres not stated),/,/,-0.4,/,/
N#CC(=Cc1ccc(O)c(O)c1)C(N)=S,/,/,-1.7,/,/
Cc1cc(O)c(CN2CCN(c3ccccc3)CC2)cc1C,0.1,-19.7,82.1*,-1.6,-4.3
Cc1cccc(CN2CCN(Cc3ccc(Cl)cc3)CC2)c1,-2.7,-4.5,-11.1,1.2,-3.4
Cc1ccc(OP(=O)(NC(C)c2ccccc2)Oc2ccc(C)cc2)cc1 (configuration not stated),-0.6,-12.5,77.4*,0.1,-2.0
O=C(CNC(=O)c1ccc(Br)cc1)Nc1ccc(Br)cc1C(=O)c1ccccc1,-0.3,-13.1,76.9*,4.4,1.0
CC[C@H](C)[C@@H]1O[C@@]2(C=CC1C)CC1C[C@@H](CC=C(C)C(O[C@H]3CC(OC)C(O[C@H]4CC(OC)C(O)C(C)O4)C(C)O3)C(C)C=CC=C3CO[C@@H]4C(O)C(C)=C[C@@H](C(=O)O1)[C@]34O)O2 (some centres not stated),35.9,/,/,/,50.1*
Nc1c(C(=O)NCCc2ccccc2)c2nc3ccccc3nc2n1CCN1CCOCC1,-0.6,7.6,88.5*,-1.3,2.7
CCN1C[C@]2(C)CC[C@H](O)[C@@]34C5C[C@@H]6[C@@H](OC)C[C@@](O)(C5[C@H]6O)[C@@H](CC23)C14 (some centres not stated),/,/,24.0,/,/
CN1Cc2cnnn2-c2ccccc2C1C#N (configuration not stated),/,2.7,/,39.8*,/
CCOc1ccccc1N=C1SCCCN1C,-2.0,4.4,32.7,0.6,-1.8
Cc1nc2ccccc2c(=O)n1/N=C/c1cc(Br)cc(Br)c1O,0.3,55.3*,/,5.3,0.3
CCOP1(=S)Oc2cc3c(cc2C(C(=O)OC)(C(F)(F)F)O1)OCO3 (configuration not stated),0.3,-1.6,82.4*,-3.8,-2.1
C=C1C(=O)OC2CC3(C)OC3C3OC3C3=CC(OC3=O)C12 (configuration not stated),/,-15.3,/,0.9,/
